The source of these data is ChEMBL document CHEMBL3272018, “Synthesis of aziridinylallylaminophosphine oxides and sulfides as potential adjuvant cancer chemotherapeutic agents” (J Med Chem, 1976).

The test system of data set [1] is W256. In words: Antitumor activity against rat Walker 256 cells intramuscularly allografted in rat assessed as survival rate at 0.25 mg/kg, qd administered for 5 days. In kind it is functional, organism-based. Also noted: dose 0.25 mg/kg. The method in brief:
(§1)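 Rats bearing Walker 256 carcinoma as a solid tumor; lines 1-8 use a cytoxan-resistant Walker 256 subline. Dosed once daily for 5 days. Treated (T) and untreated control (C) groups are compared, and the response is given as T/C percentage, reflecting increase in survival time. Host weight change is the average weight change of the test group minus that of the controls, in grams.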

The test system of data set [2] is W256. In words: Antitumor activity against rat Walker 256 cells intramuscularly allografted in rat assessed as survival rate at 0.125 mg/kg, qd administered for 5 days. Also noted: dose 0.125 mg/kg. In kind it is functional, organism-based. The gist of the method: as §1
Data set [3] in a line: Toxicity in rat allografted with rat Walker 256 cells intramuscularly. In kind it is organism-based.
The test system of data set [4] is W256. In words: Antitumor activity against cytoxan-resistant rat Walker 256 cells intramuscularly allografted in rat assessed as tumor growth inhibition at 0.25 mg/kg, qd administered for 5 days relative to control. In kind it is functional. Particulars: W256, im, 120 h, route intramuscular, read-out: TGI. The gist of the method: (§2)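 Dosed once daily for 5 days. Response is tumor progression in treated (T) versus untreated control (C) animals, expressed as T/C percentage. Host weight change is reported as the average net weight change of the test group minus that of the controls, in grams.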

Data set [5] has as its system Rattus norvegicus. The data set is described as follows: Toxicity in rat allografted with cytoxan-resistant rat Walker 256 cells intramuscularly assessed as change in body weight at 0.5 mg/kg, qd administered for 5 days. In kind it is organism-based. Also noted: dose 0.5 mg/kg, route intramuscular. Particulars: in vivo, im, 120 h. The gist of the method:
(§3)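 Walker 256 carcinoma solid-tumour system in rats (parent line, or the line resistant to cytoxan). Dosing was one injection per day for 5 days. Toxicity was taken as the average net body-weight change of the treated group minus the average net weight change of the untreated tumour-bearing controls, in grams.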

The subject of data set [6] is W256. The data set is described as follows: Antitumor activity against rat Walker 256 cells intramuscularly allografted in rat assessed as tumor growth inhibition at 0.5 mg/kg, qd administered for 5 days relative to control. In kind it is functional. The settings on record: W256, im, 120 h, route intramuscular, read-out: TGI. The method in brief:
as §2

Data set [7] concerns W256. In words: Antitumor activity against cytoxan-resistant rat Walker 256 cells intramuscularly allografted in rat assessed as survival rate at 0.12 mg/kg, qd administered for 5 days. In kind it is functional, organism-based. Further details: dose 0.12 mg/kg. The gist of the method:
as §1

In data set [8] the test system is Rattus norvegicus. In words: Toxicity in rat allografted with rat Walker 256 cells intramuscularly assessed as change in body weight at 0.031 mg/kg, qd administered for 5 days. In kind it is organism-based. Also noted: dose 0.031 mg/kg, route intramuscular. The settings on record: in vivo, im, 120 h. The method in brief: as §3
The species entered for data set [9] is Rattus norvegicus. The data set is described as follows: Toxicity in Wistar-Furth rat assessed as decrease in mature spermatocytes measured for 24 hrs. In kind it is organism-based. Particulars: in vivo. The gist of the method: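 Wistar-Furth rats were injected daily for 5 days at the antifertility-study doses of 1 or 5 mg/kg, depending on agent. Testes or ovaries were taken at sacrifice after 1, 3 or 24 h. Cryostat frozen sections were fixed in 95% alcohol for 10 min and stained with acridine orange (DNA green, RNA red). Results were compared with untreated controls.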

Data set [10] has as its system W256. In words: Antitumor activity against rat Walker 256 cells intramuscularly allografted in rat assessed as tumor growth inhibition at 0.062 mg/kg, qd administered for 5 days relative to control. In kind it is functional. Particulars: W256, im, 120 h, route intramuscular, read-out: TGI. The gist of the method: as §2
The test system of data set [11] is W256. In words: Antitumor activity against rat Walker 256 cells intramuscularly allografted in rat assessed as tumor growth inhibition at 0.031 mg/kg, qd administered for 5 days relative to control. In kind it is functional. The settings on record: W256, im, 120 h, route intramuscular, read-out: TGI. The method in brief: as §2
Data set [12] relates to Rattus norvegicus. In words: Toxicity in rat allografted with cytoxan-resistant rat Walker 256 cells intramuscularly assessed as change in body weight at 1 mg/kg, qd administered for 5 days. In kind it is organism-based. Also noted: dose 1 mg/kg, route intramuscular. Particulars: in vivo, im, 120 h. The gist of the method:
as §3

In data set [13] the test system is Musca domestica. In words: Toxicity in male house fly assessed as lowest dose required to cause complete sterility administered in sugar. In kind it is organism-based. Particulars: in vivo, po.
The test system of data set [14] is W256. The data set is described as follows: Antitumor activity against cytoxan-resistant rat Walker 256 cells intramuscularly allografted in rat assessed as survival rate at 1 mg/kg, qd administered for 5 days. Also noted: dose 1 mg/kg. In kind it is functional, organism-based. The method in brief:
as §1

The subject of data set [15] is Rattus norvegicus. In words: Toxicity in rat allografted with rat Walker 256 cells intramuscularly assessed as change in body weight at 1 mg/kg, qd administered for 5 days. In kind it is organism-based. Also noted: dose 1 mg/kg, route intramuscular. The settings on record: in vivo, im, 120 h. The method in brief: as §3
In data set [16] the test system is Rattus norvegicus. The data set is described as follows: Toxicity in rat allografted with rat Walker 256 cells intramuscularly assessed as change in body weight at 0.125 mg/kg, qd administered for 5 days. In kind it is organism-based. Also noted: dose 0.125 mg/kg, route intramuscular. The settings on record: in vivo, im, 120 h. The method in brief:
as §3

Data set [17] concerns W256. In words: Antitumor activity against rat Walker 256 cells intramuscularly allografted in rat assessed as tumor growth inhibition at 2 mg/kg, qd administered for 5 days relative to control. In kind it is functional. Particulars: W256, im, 120 h, route intramuscular, read-out: TGI. The gist of the method: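 Walker 256 carcinoma grown as a solid tumour in rats, with one injection daily for 5 days. Response is given as T/C %, the treated-group measure over the untreated-control tumour measure; a smaller value means more activity. Host toxicity is the mean net weight change of treated minus control animals, in grams.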

Data set [18] deals with W256. In words: Antitumor activity against rat Walker 256 cells intramuscularly allografted in rat assessed as survival rate at 0.062 mg/kg, qd administered for 5 days. In kind it is functional, organism-based. Further details: dose 0.062 mg/kg. The gist of the method: as §1
In data set [19] the test system is Musca domestica. In words: Toxicity in male house fly assessed as lowest dose required to cause complete sterility administered in food. In kind it is organism-based. Particulars: in vivo, po.
Data set [20] deals with W256. The data set is described as follows: Antitumor activity against cytoxan-resistant rat Walker 256 cells intramuscularly allografted in rat assessed as survival rate at 0.5 mg/kg, qd administered for 5 days. In kind it is functional, organism-based. Further details: dose 0.5 mg/kg. The gist of the method:
as §1

Data set [21] relates to Rattus norvegicus. In words: Toxicity in rat allografted with cytoxan-resistant rat Walker 256 cells intramuscularly assessed as change in body weight at 2 mg/kg, qd administered for 5 days. In kind it is organism-based. Also noted: dose 2 mg/kg, route intramuscular. The settings on record: in vivo, im, 120 h. The method in brief:
as §3

SMILES strings stand for the structures. Activity calls are given as the source filed them. The rule behind the calls is not given here.

The LD50 is the dose expected to kill half of the subjects tested. Low readings indicate a more toxic substance, high ones a less toxic substance. With `C=CCN(CC=C)P(=O)(N1CC1)N1CC1`, the outcome in the data set with W256 [1], in the data set on W256 [2], in the data set on W256 [7], in the data set on W256 [14], in the data set with W256 [18] and in the data set with W256 [20] was Active. The same compound displayed a median lethal dose (LD50) in [3] of 5 mg/kg. Further, the inhibition in vivo at 0.25 mg/kg in the data set with W256 [4] turned out to be 60%. Besides, the Activity in the data set on Rattus norvegicus [5] is -13 g; with Rattus norvegicus [8] it was 0 g; in the data set filed under Rattus norvegicus [9] it was “Non-toxic”; with Rattus norvegicus [12] it was -13 g; with Musca domestica [13] it was 0.05%; in the data set on Rattus norvegicus [15], -26 g. The values for the Activity in the data set on Rattus norvegicus [16], in the data set on Musca domestica [19] and in the data set on Rattus norvegicus [21] were -1 g, 0.1% and -2 g, respectively. Besides, the inhibition in vivo at 0.5 mg/kg with W256 [6] turned out to be 0%. Moreover, the inhibition in vivo at 0.062 mg/kg in the data set on W256 [10] worked out at 7%. Moreover, the inhibition in vivo at 0.031 mg/kg in the data set with W256 [11] is 24%. In the data set with W256 [17], the inhibition in vivo at 2 mg/kg was determined as 0%.
